Measured values as given in PubChem BioAssay.
Calls of active or inactive are those of the source.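 Rule for the calls, unless noted: active = viability at or below 30% in both replicate assays; inconclusive = viability at or below 30% in just one of the two assays; inactive = the rest.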

Experiments:
[1] = reducers of endogenous Her2 protein level, primary screen, SKBR3 breast tumor cells, AlphaScreen, ATP viability (AID 461;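 active = Her2 level under about 52% in both replicate screens, with viability over 70% of control, limit read from the data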;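 for Her2 level: lower value means less Her2 protein in the cells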;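 for viability: percent of carrier control wells set as 100% viability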); conditions: 18-24 h, measured here: SKBR3 viability, ATP luminescence, at 10 µM
[2] = target: Receptor tyrosine-protein kinase erbB-2 (Homo sapiens) (UniProt P04626); experiment: as above; conditions: 18-24 h, at 10 µM, stronger effect = lower value
[3] = SK-BR-3 cell growth inhibitors, pilot screen, 24 h, human (AID 572;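 active = viability at or below 10% of carrier control in both of two separate runs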;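 note: compound exposure lasted between 18 and 24 h rather than exactly 24 h; 100% = carrier-treated control wells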); conditions: SK-BR-3 viability, CellTiter-Glo luminescence, at 10 µM, stronger effect = lower value
[4] = HUVEC growth inhibition – cell-based, human, primary screen (AID 575); conditions: HUVEC proliferation, CellTiter-Glo luminescence, 72 h; at 10 µM; stronger effect = lower value;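 note: 100% = median of untreated cell wells with 0.1% DMSO on each plate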
How it was run: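 Assay system: primary human umbilical vein endothelial cells / Buffer or medium: endothelial basal medium with 2% FBS plus growth supplements / Compound dosing: one dose, 10 µM final, 0.1% DMSO / Timing: 72 h treatment at 37 °C / Signal: CTG luminescence / Benchmarks: 32 DMSO-only cell-control wells (high), 32 MePR drug-control wells (low) per plate / Plate: collagen-coated 384-well format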

[5] = growth inhibitors of H69AR lung tumor, primary screen, human, duplicate replicates (AID 580;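 active = viability at or under a set limit in both replicates, limit being median viability minus 3 SD, cut at about 48% in these data, passing the limit was not always enough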;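 note: 100% = mean luminescence of untreated wells and 0% = no signal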); conditions: H69AR lung tumor cells viability, ATP luminescence, 72 h; at 10 µM; stronger effect = lower value
[6] = reversal of MRP1-mediated doxorubicin resistance, pilot screen, H69AR cells, doxorubicin co-treatment (AID 601;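 active = viability loss from added drug above about 55%, and viability with drug at most 40%, in both replicates, limit read from the data, passing the limit was not always enough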); conditions: CellTiter-Glo, 72 h, at 10 µM; for differential viability (reversal): stronger effect = higher value
[7] = 384-well plate pilot, post-Golgi transport modulator project, inhibition of yeast transport mutant growth (AID 636; in the data active = inhibition above about 31%); conditions: absorbance 615 nm, about 18 h, stronger effect = higher value
[8] = growth suppression of yeast trafficking mutant, preliminary HTS, modulators of trafficking downstream of Golgi apparatus project, 1536-format plate, OD 615 nm (AID 637; in the data active = inhibition above about 30%); conditions: yeast transport mutant growth, absorbance 615 nm, 18 h; stronger effect = higher value
[9] = H69AR cells + 2 uM doxorubicin, measured here: viability with 2 uM doxorubicin, stronger effect = lower value
[10] = H69AR cells, compound alone cytotoxicity

Chain of Receptor tyrosine-protein kinase erbB-2 (Homo sapiens) (P04626 whole entry, looked up): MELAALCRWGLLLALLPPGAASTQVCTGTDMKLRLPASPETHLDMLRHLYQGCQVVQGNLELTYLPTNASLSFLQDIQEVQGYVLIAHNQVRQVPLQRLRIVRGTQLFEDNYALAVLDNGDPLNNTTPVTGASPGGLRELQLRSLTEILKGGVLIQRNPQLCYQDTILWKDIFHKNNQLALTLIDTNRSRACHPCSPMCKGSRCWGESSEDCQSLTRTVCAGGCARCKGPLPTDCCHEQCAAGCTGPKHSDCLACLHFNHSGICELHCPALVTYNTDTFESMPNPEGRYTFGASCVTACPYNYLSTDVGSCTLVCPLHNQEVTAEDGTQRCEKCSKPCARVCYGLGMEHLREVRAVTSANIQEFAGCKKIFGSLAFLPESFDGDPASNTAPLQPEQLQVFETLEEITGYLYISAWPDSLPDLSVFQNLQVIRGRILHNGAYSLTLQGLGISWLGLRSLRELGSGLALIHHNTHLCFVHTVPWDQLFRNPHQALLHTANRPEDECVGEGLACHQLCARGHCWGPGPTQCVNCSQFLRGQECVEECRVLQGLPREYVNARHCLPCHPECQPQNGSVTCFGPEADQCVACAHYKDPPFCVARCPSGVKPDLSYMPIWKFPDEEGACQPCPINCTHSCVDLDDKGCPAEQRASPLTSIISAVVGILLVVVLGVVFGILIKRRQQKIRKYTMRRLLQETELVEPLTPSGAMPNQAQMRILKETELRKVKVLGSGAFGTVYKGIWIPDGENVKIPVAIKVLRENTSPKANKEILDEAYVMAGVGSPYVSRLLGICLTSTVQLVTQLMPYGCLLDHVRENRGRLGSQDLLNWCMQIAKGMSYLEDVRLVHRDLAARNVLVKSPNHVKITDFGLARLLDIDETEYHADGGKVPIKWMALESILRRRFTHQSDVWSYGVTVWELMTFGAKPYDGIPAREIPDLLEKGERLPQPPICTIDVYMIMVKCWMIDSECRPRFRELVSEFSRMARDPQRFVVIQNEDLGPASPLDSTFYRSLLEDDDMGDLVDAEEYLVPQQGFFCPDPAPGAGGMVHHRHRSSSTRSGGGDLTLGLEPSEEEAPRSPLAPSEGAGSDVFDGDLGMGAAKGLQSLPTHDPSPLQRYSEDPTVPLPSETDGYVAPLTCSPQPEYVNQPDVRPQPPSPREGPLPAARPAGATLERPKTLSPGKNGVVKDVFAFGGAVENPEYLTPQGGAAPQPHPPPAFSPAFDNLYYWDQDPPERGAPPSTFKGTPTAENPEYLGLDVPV

| Structure (SMILES) | viability [1] [%] | Her2 level [2] | viability [3] | viability [4] | viability [5] | differential viability (reversal) ([6]; H69AR cells + 2 uM doxorubicin) | viability [6, 9] [%] | viability [6, 10] [%] | inhibition [7] | inhibition [8] |
| --- | --- | --- | --- | --- | --- | --- | --- | --- | --- | --- |
| COc1ccc(OC)c(CNC(=O)COc2cc(=O)n(C)c3ccccc23)c1 | 82 | 86.5% (inactive) | 82% (inactive) | 105% (inactive) | 88% (inactive) | 2.97% (inactive) | 85 | 88 | 2.31% (inactive) | -4.67% (inactive) |
| C=CCOc1ccc(C2C(C(=O)c3ccco3)=C(O)C(=O)N2Cc2cccnc2)cc1 (stereo not given) | 108 | 89.5% (inactive) | 108% (inactive) | 119% (inactive) | 90.9% (inactive) | 2.87% (inactive) | 88 | 90.9 | -1.71% (inactive) | 8.69% (inactive) |
| NC(=O)C1(N2CCCCC2)CCN(C2CC(=O)N(Cc3cccs3)C2=O)CC1 (stereo not given) | 112 | 103% (inactive) | 112% (inactive) | 101% (inactive) | 98% (inactive) | 6.76% (inactive) | 91.3 | 98 | -4.74% (inactive) | -0.48% (inactive) |
| CN1CCCN(C(=O)c2cc(=O)[nH]c3ccccc23)c2nc3ccccc3nc21 | 114 | 90% (inactive) | 114% (inactive) | 84.2% (inactive) | 79.9% (inactive) | 0.575% (inactive) | 79.3 | 79.9 | -4.93% (inactive) | -2.79% (inactive) |
| CCOc1ccc2ccccc2c1C(=O)N1CCN(c2ccccc2)CC1 | 95 | 83.5% (inactive) | 95% (inactive) | 47.3% (inactive) | 9.8% (active) | -57% (inactive) | 66.8 | 9.8 | -2.8% (inactive) | -10.6% (inactive) |
| N#Cc1nc(-c2ccco2)oc1NCc1ccco1 | 94 | 89% (inactive) | 94% (inactive) | 89.3% (inactive) | 100% (inactive) | 8.27% (inactive) | 92 | 100 | -4.13% (inactive) | -8.25% (inactive) |
| Cc1noc(C)c1C(=O)OCC(=O)Nc1ccccc1C(=O)NC(C)c1ccccc1 (stereo not given) | 90.5 | 86% (inactive) | 90.5% (inactive) | 70.5% (inactive) | 87.2% (inactive) | -6.91% (inactive) | 94.1 | 87.2 | -4.93% (inactive) | 6.72% (inactive) |
| COC(=O)c1nn(-c2ccc(-c3ccccc3)cc2)cc1O | 94 | 97% (inactive) | 94% (inactive) | 92.6% (inactive) | 89.2% (inactive) | 4.12% (inactive) | 85.1 | 89.2 | -4.27% (inactive) | -8.06% (inactive) |
